From PubChem
M4 ag: human M4 muscarinic receptor agonists, primary screen, CHO-K1 cells, Fluo-8 calcium fluorescence; Muscarinic acetylcholine receptor M4 (Homo sapiens), P08173; CHO-K1 hM4/Gqi5; vehicle 0%, full acetylcholine response 100%; activation, % at 3 µM; actives 0.14% (n = 360,000); AID 624127, 2012;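 active means activation above the run mean over all test wells plus 3 SD, cut at about 32% in these data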;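 further: peak over basal fluorescence ratio per well then scaled between controls; 0% = DMSO wells and 100% = acetylcholine at EC100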
M4 PAM: human M4 muscarinic receptor positive allosteric modulators, primary screen, CHO-K1 cells, Fluo-8 calcium fluorescence; Muscarinic acetylcholine receptor M4 (Homo sapiens), P08173; CHO-K1 hM4/Gqi5, ACh EC20; 0% = ACh EC20, 100% = maximal ACh; activation, % at 3 µM; actives 0.4% (n = 360,000);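 active means activation above its plate's cutoff, the mean activation of sample wells plus 3 SD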
CHRM5 agonist: human M5 muscarinic receptor agonists, primary screen, CHO-K1 cells, Fluo-8 calcium fluorescence. activation, % at 3 µM. Muscarinic acetylcholine receptor M5 (Homo sapiens), P08912. actives 0.19% (n = 360,000). AID 624037, 2012. CHO-K1 hM5 cells; 0% DMSO wells, 100% maximal acetylcholine response;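 active means activation above the run's mean over test compounds plus 3 SD, cut at about 23% in these data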;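 further: signal is peak over basal fluorescence ratio across the kinetic read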
Target sequence (P08912 whole entry, looked up): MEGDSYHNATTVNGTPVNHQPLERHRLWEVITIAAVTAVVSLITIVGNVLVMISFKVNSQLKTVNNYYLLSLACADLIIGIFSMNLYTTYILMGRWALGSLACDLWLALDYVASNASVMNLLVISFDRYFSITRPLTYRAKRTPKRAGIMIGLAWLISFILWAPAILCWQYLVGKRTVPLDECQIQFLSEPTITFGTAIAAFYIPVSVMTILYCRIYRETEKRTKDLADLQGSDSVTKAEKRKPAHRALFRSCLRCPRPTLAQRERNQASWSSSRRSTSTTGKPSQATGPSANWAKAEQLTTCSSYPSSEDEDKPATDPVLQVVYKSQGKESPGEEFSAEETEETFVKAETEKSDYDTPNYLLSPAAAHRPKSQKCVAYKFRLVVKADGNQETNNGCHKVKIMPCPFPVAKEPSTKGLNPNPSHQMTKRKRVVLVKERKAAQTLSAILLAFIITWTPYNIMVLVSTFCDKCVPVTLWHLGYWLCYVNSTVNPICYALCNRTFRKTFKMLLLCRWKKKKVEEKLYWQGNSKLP
CHRM4 antagonist: human M4 muscarinic receptor antagonists, primary screen, CHO cells, Fluo-8 calcium fluorescence. Muscarinic acetylcholine receptor M4 (Homo sapiens), P08173. CHO-hM4 cells, ACh EC80. actives 0.73% (n = 360,000). AID 624125, 2012. inhibition, % at 3 µM;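 active means inhibition above its plate's cutoff, the mean inhibition of sample wells plus 3 SD, cut at about 27% in these data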;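 further: 0% = acetylcholine EC80 with DMSO and 100% = DMSO without agonist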
CHRM5 antagonist: human M5 muscarinic receptor antagonists, primary screen, CHO cells, Fluo-8 calcium fluorescence; CHO-hM5 cells, ACh EC80; inhibition, % at 3 µM; actives 0.59% (n = 360,000); AID 624040, 2012;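 active means inhibition above a per-plate cutoff, the mean of that plate's test compounds plus 3 SD, cut at about 27% in these data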;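 further: 0% = acetylcholine EC80 with DMSO and 100% = DMSO without agonist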
M5 PAM: human M5 muscarinic receptor positive allosteric modulators, primary screen, CHO-K1 cells, Fluo-8 calcium fluorescence. Muscarinic acetylcholine receptor M5 (Homo sapiens), P08912. CHO-K1 hM5, ACh EC20 PAM; 0% = ACh EC20, 100% = ACh EC100. activation, % at 3 µM. actives 0.3% (n = 360,000). AID 624038, 2012;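 active means activation above the run cutoff, the mean activation of all test compounds plus 3 SD, cut at about 18% in these data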
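Assay system – human M5 receptor in CHO-K1 cells · Read-out – % activation, ACh-normalized · Technique – Fluo-8 calcium fluorescence · Dosing – single-point, 3 µM nominal · Incubation – Fluo-8 loading 80 min at 37 °C plus 30 min room temperature · Repeats – singlicate, one well per test compound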
* marks the source's active call; other numbers are inactive results. Rows were chosen to be rich in hits. Some 1.9% of all compounds tested hit in one or more screens of this group.

SMILES	M4 ag	M4 PAM	CHRM5 agonist	CHRM4 antagonist	CHRM5 antagonist	M5 PAM
Cc1cn([C@H]2C[C@H](O)[C@@H](CNCc3ccc(Oc4cc(-n5cccn5)ncn4)cc3)O2)c(=O)[nH]c1=O	16	-6	0	-10	11	-6
COc1ccc(CNCc2cn(-c3cccc(F)c3)nc2-c2ccc(C)o2)cc1	4	7	6	34*	-3	-1
Cc1ccc(NC(=O)N(O)C2CCCCC2C#N)cc1 (stereo unspecified)	1	0	0	2	10	2
O=C1CCCCN1CCCC(=O)N1CCCC(Nc2ccccc2)C1 (stereo unspecified)	1	5	8	3	3	27*
O=C1c2ccccc2NC(c2ccccc2O)N1c1ccc(F)cc1 (stereo unspecified)	1	-4	-6	-4	4	-6
COC(C[C@@H](O)[C@H](C)[C@@H](O)COCc1ccccc1)OC	3	-11	-3	36*	5	-14
COc1ccc(CN2CCCC(C(=O)c3ccc(SC)cc3)C2)cc1Cn1cccn1 (stereo unspecified)	5	-51	-20	37*	18	-26
O=C(O)C1CCCN1S(=O)(=O)c1ccccc1 (stereo unspecified)	2	39*	1	-7	-9	26*
O=C(Nc1nnc(-c2ccco2)o1)c1ccc(S(=O)(=O)N2CCCC2)cc1	1	2	0	5	-15	7
CCN(CC)CCNC(=O)c1ccc(NC(=O)c2cn(-c3ccccc3)nc2-c2cccs2)cc1	7	-17	-10	10	16	-18
Cc1cccc(Nc2nc(NCC3CCCO3)nc(N)c2[N+](=O)[O-])c1 (stereo unspecified)	2	24*	-2	15	16	7
O=C(COC(=O)/C=C/c1ccc(F)cc1)NC1CCCCCC1	1	4	2	-10	8	3
CC1CCCCN1CC(=O)NC(c1ccccc1)c1ccccc1 (stereo unspecified)	-1	-19	-10	8	9	-10
COC(=O)c1c(N)n(CCCN2CCOCC2)c2nc3ccccc3nc12	1	-2	0	4	10	-12
CCN(CC)CC(C)(C)C(=O)/C=C/c1ccc(/C=C/C(=O)C(C)(C)CN(CC)CC)cc1	3	-6	-1	42*	12	6
Cn1c(N)c(C(=O)NCc2ccccc2)sc1=S	2	36*	-2	-2	9	0
Cc1ccccc1C(=O)O/N=C(\c1ccccc1)c1ccccn1	3	22*	-2	-4	-6	6
Cc1cccnc1C(NC(=O)C1CCN(Cc2ccccc2)CC1)c1ccc(F)cc1 (stereo unspecified)	2	1	-3	-1	2	-16
O=C(Cn1cnnn1)NC1CCCN(Cc2ccccc2F)C1 (stereo unspecified)	1	2	-3	-10	16	-7
Cc1cc(C)c(OCC(=O)Nc2ccc(NC(=O)c3ccco3)cc2)c([N+](=O)[O-])c1	4	-1	0	-2	-2	26*
CCN(CC)C(=O)c1csc(COCCO)n1	1	4	2	-8	-2	0
COc1ccc(Cc2nnc(NC(=O)Nc3ccccc3)s2)cc1OC	2	0	1	-5	10	1
S=C(NCc1ccco1)Nc1cc(Cl)c(Cl)cc1Cl	7	-12	0	-4	33*	-19
COCCNC(=O)CCC1CCN(Cc2ccc(-c3ccccc3)cc2)CC1	1	-16	-24	57*	7	-29
O=C(CN1CCN(c2ccccc2)CC1)Nc1ccc(-n2cnnn2)cc1	2	0	1	30*	-1	-2
SMILES	M4 ag	M4 PAM	CHRM5 agonist	CHRM4 antagonist	CHRM5 antagonist	M5 PAM
O=C(CSc1nc(=O)[nH]c2c1CCCC2)Nc1ccc(F)cc1F	1	22*	3	-17	-8	1
CCc1nnc(NC(=O)CN2C(=O)NC3(CCCC3)C2=O)s1	0	-2	1	8	12	-4
Cc1ccc(-c2c(C(=O)N/N=C/c3cccs3)nnn2-c2nonc2N)cc1	5	4	17	-3	-4	5
CC(=O)Nc1ccc(CN2CCCN(C)CC2)cc1	2	0	-6	1	30*	-16
CCc1ccc(C2CC(c3ccccc3)Nc3nc(N)nn32)cc1 (stereo unspecified)	1	7	2	-7	1	-3
Cc1cccc(C(=O)Nc2ccc(C(=O)/C=C/c3cccnc3)cc2)c1	9	-2	0	-8	4	-8
COCCNc1nc(NCCCN2CCCC2=O)c2sccc2n1	1	-3	-1	0	6	-2
O=C(Nc1ccc(S(=O)(=O)N2CCCCC2)cc1)c1ccc(CN2CCc3ccccc3C2)cc1	8	-16	-4	40*	16	-12
CC(C)(C)OC(=O)NCCCCCc1cn([C@@H](CO)C(=O)NCCCCCCCCCCC(=O)N2CCN(C(=O)OC(C)(C)C)CC2)nn1	34*	-17	1	69*	38*	-40
Cc1cc(C)nc(/N=C(\N)Nc2ccc(S(=O)(=O)O)cc2)n1	1	-1	0	9	8	-2
CCCc1nc2sc3c(=O)n(N)cnc3c2c2c1CCCC2	1	12	1	-8	-4	21*
COc1cccc2cc(-c3ccccc3)oc12	-1	4	-4	-8	16	-7
CC(C)Cn1c(C23CC4CC(CC(C4)C2)C3)n[nH]c1=S	-2	-14	-23	27*	19	-30
Cc1cccc(-c2nnc3n2N=C(c2ccccc2)CS3)c1	3	5	-5	0	8	-7
O=C(c1ccc(Cl)c([N+](=O)[O-])c1)N(Cc1ccco1)C1CCS(=O)(=O)C1 (stereo unspecified)	1	-3	-5	6	5	4
c1ccc(Cc2noc(CN3CCCN(C4Cc5ccccc5C4)CC3)n2)cc1	15	-28	-12	51*	32*	-31
CS(=O)CSc1nc2c(cc1C#N)CCCC2 (stereo unspecified)	1	-16	-4	58*	22	-24
Cn1ccnc1SCC(=O)NC1CC1	5	49*	-4	3	17	2
